Experimental data: ChEMBL document CHEMBL3407460, “Synthesis of novel thiazole-based 8,9-dihydro-7H-pyrimido[4,5-b][1,4]diazepines as potential antitumor and antifungal agents” (2015)

Legend:
Format in all cases: functional
IGROV-1 = assay: Antitumor activity against human IGROV1 cells after 48 hrs by Sulforhodamine B assay; conditions: IGROV-1, 48 h; for CC50: read-out: LC50 (the source's name)
In short: (§1)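 NCI 60-cell-line screen. Secondary five-dose test at 100, 10, 1.0, 0.1 and 0.01 µM with continuous drug exposure for 48 h. Cell growth was estimated by sulforhodamine B protein staining. […] LC50 was also reported.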

SR = assay: Antitumor activity against human SR cells after 48 hrs by Sulforhodamine B assay; conditions: for CC50: read-out: LC50 (the source's name); in short: as §1
[1] = Antitumor activity against human OVCAR3 cells after 48 hrs by Sulforhodamine B assay; conditions: OVCAR-3, 48 h; for CC50: read-out: LC50 (the source's name); in short: as §1
MDA-MB-231 = assay: Antitumor activity against human MDA-MB-231 cells after 48 hrs by Sulforhodamine B assay; conditions: MDA-MB-231, 48 h; in short: as §1
[2] = Antitumor activity against human OVCAR8 cells after 48 hrs by Sulforhodamine B assay; conditions: OVCAR-8, 48 h; in short: as §1
[3] = Antitumor activity against human OVCAR5 cells after 48 hrs by Sulforhodamine B assay; conditions: OVCAR-5, 48 h; in short: as §1
[4] = Antitumor activity against human UACC257 cells after 48 hrs by Sulforhodamine B assay; conditions: UACC-257, 48 h; for CC50: read-out: LC50 (the source's name); in short: as §1
[5] = Antitumor activity against human SF295 cells after 48 hrs by Sulforhodamine B assay; conditions: SF-295, 48 h; for CC50: read-out: LC50 (the source's name); in short: as §1

**Q.** Which results are given for `Cc1ccc(C2=Nc3c(N)ncnc3NC(c3sc(Cl)nc3Cl)C2)cc1` (configuration not stated)?
**A.** GI50 (IGROV-1): 7.08 µM; CC50 (IGROV-1): 63.2 µM; GI50 (SR): 2.25 µM; CC50 (SR): 76.7 µM; GI50 [1]: 3.6 µM; CC50 [1]: 43.4 µM; GI50 (MDA-MB-231): 3.86 µM; LC50 (concentration killing 50% of cells) (MDA-MB-231): 42.1 µM; GI50 [2]: 4.8 µM; LC50 (concentration killing 50% of cells) [2]: 80.7 µM; GI50 [3]: 10.2 µM; LC50 [3]: 46.8 µM; GI50 [4]: 6.76 µM; CC50 [4]: 48.6 µM; GI50 [5]: 3.06 µM; CC50 [5]: 36.4 µM

**Q.** With `Nc1ncnc2c1N=C(c1ccc3c(c1)OCO3)CC(c1sc(Cl)nc1Cl)N2` (configuration not stated) as the molecule, how does the GI50 (IGROV-1) read?
**A.** Its GI50 is 10.4 µM.

**Q.** And the CC50 (IGROV-1)?
**A.** The CC50 was greater than 100 µM.

**Q.** And the GI50 (SR)?
**A.** The GI50 was 1.9 µM.

**Q.** What about the CC50 (SR) of the same molecule?
**A.** Its CC50 is greater than 100 µM.

**Q.** What about the GI50 [1] of the same molecule?
**A.** The GI50 was 3.94 µM.

**Q.** What about the CC50 [1] of the same molecule?
**A.** Its CC50 is 66.8 µM.

**Q.** What about the GI50 (MDA-MB-231) of the same molecule?
**A.** Its GI50 is 5.81 µM.

**Q.** What about the LC50 (concentration killing 50% of cells) (MDA-MB-231) of the same molecule?
**A.** Its LC50 (concentration killing 50% of cells) is 55.7 µM.

**Q.** What about the GI50 [2] of the same molecule?
**A.** Its GI50 is 4.86 µM.

**Q.** And the LC50 (concentration killing 50% of cells) [2]?
**A.** The LC50 (concentration killing 50% of cells) was greater than 100 µM.

**Q.** What about the GI50 [3] of the same molecule?
**A.** The GI50 was 6.03 µM.

**Q.** What about the LC50 [3] of the same molecule?
**A.** Its LC50 is greater than 100 µM.

**Q.** And the GI50 [4]?
**A.** Its GI50 is 14.6 µM.

**Q.** What about the CC50 [4] of the same molecule?
**A.** Its CC50 is greater than 100 µM.

**Q.** And the GI50 [5]?
**A.** Its GI50 is 2.21 µM.

**Q.** What about the CC50 [5] of the same molecule?
**A.** Its CC50 is 39.8 µM.
